Results reported in the EternaBench riboswitch data.

System: MS2 coat protein
Assay: apparent Kd, MS2 coat protein; higher = weaker binding; RNA-MaP array; FMN 200 µM where present
Procedure, shortened: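 Green signal was scaled to red-channel RNA signal and control-cluster median Fmax, and the apparent Kd was taken as the median of filtered per-cluster binding-curve fits. The binding series used SNAP-549-labelled MS2 coat protein from 0.7 or 1.5 nM, doubling to 3 µM, on designs transcribed by stalled E. coli RNA polymerase on Illumina sequencing-chip clusters. Each series ran without and then with constant ligand in 100 mM Tris-HCl pH 7.5, 80 mM KCl, 4 mM MgCl2, BSA, DTT, yeast tRNA and Tween-20.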

[1] = designed as: OFF switch for flavin mononucleotide, no ligand
[2] = ligand present: flavin mononucleotide, designed as: OFF switch for flavin mononucleotide
[3] = designed as: ON switch for flavin mononucleotide, no ligand
[4] = ligand present: flavin mononucleotide, designed as: ON switch for flavin mononucleotide

Sequence	apparent Kd [1]	apparent Kd [2]	apparent Kd [3]	apparent Kd [4]
GGGCGUGAAGGAUAUACAUGAGGAUCACCCAUGUGGGAGGAGAGUGGUGAGGAGGCUGGUAGAAGGUCAGGAGG	39.1 nM	32.9 nM	–	–
GCAUGUGUAUAAGGAUAUGCAUCACUGAGAAAUUUAGUGAGGAAGAUCACAUGAGGAUCACCCAUGUAGAAGGUAUACACGUGC	7.32 nM	52.3 nM	–	–
AAGAGUGCAGGAUAUACUUGUUAGGACGGUUGGAUGAUUUGACAUGAGGAUCACCCAUGUAGAAGGGCAGAGAG	155 nM	129 nM	–	–
CCCUCACAUGAGGAUCACCCAUGUCAGGAUAUCUCACAUCGGCCUUAGGCCGAUGUCUAGAGAAGGGACGUAUC	22.1 nM	29.5 nM	–	–
GGGCCGUAGUAGAAGGGAUAUACGAUAGGUAUAUCAGGAUAUACAUGAGGAUCACCCAUGUUCUAACAGUGAUGGUCCUCCCUA	173 nM	374 nM	–	–
CCUGGAUCAUGAGGAUAUGGCACCUUAUUGGUGCCAGAAGGCAUGUCUCUUGACAUGAGGAUCACCCAUGUAAUAAAUUCCAGG	–	–	1020 nM	124 nM
CCUAAGGAGGCAGGAUAUAGUGUGGUGGCCGGGCUCCCACGGCGAGCGGCACUAGAAGGGUCGCUACAUGAGGAUCACCCAUGU	–	–	25 nM	17.3 nM
UAUGAACAUGAGGAUCACCCAUGUGGUACGAUCACAGGAUAUCACCUCGGACGUGCGAUGUGAGAAGGGUGAUGGU	–	–	81.6 nM	29.4 nM
UUACCUCAUGAGAAGGACAUGAGGAUCACCCAUGUAGGAUAUCGUGGGACACUGGAAUUGAAUCUUCGGAUUCAAUAACUGUAU	–	–	349 nM	26.2 nM
UGAUAGGACAGAGGAUAUACGUGCUGGAGAUACUAGCAAAGUAUCUCGACAUGAGGAUCACCCAUGUAGAAGGCUGUCCUAUCU	25.2 nM	89.4 nM	–	–
GUCAGCUCGUGAGGAUAUACAACACUGUUUCGGCAGUGUAUUAAGAUCACAUGAGGAUCACCCAUGUAGAAGGCACGAGCUGAU	13.7 nM	262 nM	–	–
UCCUUCUGUUGAGGAUAUGUAAGACAGCGGCUGCUAUGGCGACACGCUGAUACAGAAGGCAACAUGAGGAUCACCCAUGUUCAA	19.2 nM	145 nM	–	–
ACUAUACGAGGAUAUACUGUCAGUACUCAGAGAUUAAUGUGACAUGAGGAUCACCCAUGUAGAAGGCGUUUACU	31.9 nM	35.3 nM	–	–
AGAGGUCGCACAGGAUAUCAUACAUGAGGAUCACCCAUGUCAGAAAACAAAUGAGAAGGGUGCGCAUUAAUUGCUUGUGAAGAA	–	–	15.1 nM	5.12 nM
UCCAAGCUAGGAUAUACCCAGGGUUUGUUCUCUAACAAAACACAUGAGGAUCACCCAUGUAGAAGGAGCCGGGA	58.1 nM	62.9 nM	–	–
CUUCUGUGAGGAUAUGUGAACCCGUGCCGAAAGGAUGGGAAACAGAAGGCACAUGAGGAUCACCCAUGUAAAAU	35.3 nM	179 nM	–	–
AAGUCGAGUGUGAGGAUAUUGACCGGACGACCCAUCGAGAAGGCACAUGAGGAUCACCCAUGUGAUUCAGCUCA	17 nM	23 nM	–	–
CCGGAAAUGAAGGAUAUAGGAGUCGAUAGACACCUAGAAGGUCAUACAUGAGGAUCACCCAUGUGUCCUACCGG	15.2 nM	31 nM	–	–
GGGUACAUCGGAGGAUAUCAUGAAAAUACAUGAGGAUCACCCAUGUCGAUGGAGACAUCGGAGAUUGAGAAGGCCGAUGUACCG	–	–	11.9 nM	6.01 nM
CGUUUUUAUGUAGGAUAUGCUUGUGGUAAGAUAGCAGAAGGACAUGAGGAUCACCCAUGUUAAUGAUAGAGAUUUUAUGUGGCG	37.8 nM	61.4 nM	–	–
UUAAUGUGAGGAUAUCAGGUGUGCUAGAGUACUGGUACAUCUGAGAAGGCACAUGAGGAUCACCCAUGUUCUUC	36.9 nM	110 nM	–	–
CUUUUGUGAGGAUAUCAGUAGUAAUACAAUAGUAUUACUACUGAGAAGGCACAUGAGGAUCACCCAUGUUCUUC	25.5 nM	68.2 nM	–	–
UAGGACGAACAGUGCCGUGGAACGAAGGAUAUACAGGGACGUCGGCUCACAUGAGGAUCACCCAUGUAGAAGGUCGACACGCGC	8.91 nM	48.3 nM	–	–
